Data set [1] is filed under the species Homo sapiens. As to the kind of experiment: Stabilization of fluorescently-labeled human GR_pT524 peptide/human 14-3-3 zeta expressed in Escherichia coli BL21 (DE3)STAR competent cells protein-protein interaction assessed as increase in FP signal of 14-3-3/phosphopeptide complex incubated for 1 hr by Fluorescence polarization assay. The method, boiled down:
(§1)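 14-3-3ζ/phosphopeptide fluorescence polarization assay run as a concentration-response. EC1.2 is the compound concentration (μM) giving a 20% rise in FP signal of the 14-3-3/phosphopeptide complex, read from the curve. Triplicate, three independent experiments, errors as standard deviation.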
Background: In fluorescence polarisation assays a small probe gives low polarisation when free and higher when bound to something large.

Data set [2] addresses T1, Glucocorticoid receptor (Homo sapiens) (UniProt P04150).
T1 sequence (whole entry): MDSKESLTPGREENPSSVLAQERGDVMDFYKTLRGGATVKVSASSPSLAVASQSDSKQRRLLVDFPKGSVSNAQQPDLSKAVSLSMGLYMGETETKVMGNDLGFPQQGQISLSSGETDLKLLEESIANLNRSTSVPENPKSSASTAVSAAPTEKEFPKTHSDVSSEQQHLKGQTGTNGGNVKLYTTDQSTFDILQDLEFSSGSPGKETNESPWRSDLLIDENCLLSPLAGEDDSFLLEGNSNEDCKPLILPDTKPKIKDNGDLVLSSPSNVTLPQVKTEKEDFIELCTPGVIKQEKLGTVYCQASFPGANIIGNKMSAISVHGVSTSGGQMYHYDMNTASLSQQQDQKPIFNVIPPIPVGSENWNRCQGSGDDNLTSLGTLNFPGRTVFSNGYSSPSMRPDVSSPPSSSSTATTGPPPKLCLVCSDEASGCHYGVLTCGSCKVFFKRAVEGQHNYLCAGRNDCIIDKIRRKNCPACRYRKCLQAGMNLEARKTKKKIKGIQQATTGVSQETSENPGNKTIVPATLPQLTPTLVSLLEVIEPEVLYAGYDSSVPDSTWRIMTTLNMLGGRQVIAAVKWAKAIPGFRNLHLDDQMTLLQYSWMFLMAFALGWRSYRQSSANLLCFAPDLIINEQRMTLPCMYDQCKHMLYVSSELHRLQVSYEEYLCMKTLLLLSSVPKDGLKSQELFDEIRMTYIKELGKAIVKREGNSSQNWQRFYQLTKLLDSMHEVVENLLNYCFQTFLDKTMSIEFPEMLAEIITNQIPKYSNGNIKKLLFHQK
The experiment in a line: Displacement of [3H]dexamethasone from human glucocorticoid receptor by scintillation based radioligand binding assay. (In general: Loss of bound radioactivity is the signal in a displacement assay; it reports binding, not function.)

For data set [3], the species on record is Homo sapiens. As to the kind of experiment: Stabilization of fluorescently-labeled human GR_pT524 peptide/human 14-3-3 zeta expressed in Escherichia coli BL21 (DE3)STAR competent cells protein-protein interaction assessed as fold increase in FP signal of 14-3-3/phosphopeptide complex at […] incubated for 1 hr by Fluorescence polarization assay relative to DMSO.

The species entered for data set [4] is Homo sapiens. As to the kind of experiment: Stabilization of fluorescently-labeled human ER_pT594 peptide/human 14-3-3 zeta expressed in Escherichia coli BL21 (DE3)STAR competent cells protein-protein interaction assessed as increase in FP signal of 14-3-3/phosphopeptide complex at […] incubated for 1 hr by Fluorescence polarization assay.
The species named for data set [5] is Homo sapiens. The experiment in a line: Stabilization of fluorescently-labeled human GR_pT524 peptide/human 14-3-3 zeta expressed in Escherichia coli BL21 (DE3)STAR competent cells protein-protein interaction assessed as increase in FP signal of 14-3-3/phosphopeptide complex at […] incubated for 1 hr by Fluorescence polarization assay.
For data set [6], the species on record is Homo sapiens. As to the kind of experiment: Stabilization of fluorescently-labeled human ER_pT594 peptide/human 14-3-3 zeta expressed in Escherichia coli BL21 (DE3)STAR competent cells protein-protein interaction assessed as fold increase in FP signal of 14-3-3/phosphopeptide complex at […] incubated for 1 hr by Fluorescence polarization assay relative to DMSO.

For data set [7], the species on record is Homo sapiens. As to the kind of experiment: Stabilization of fluorescently-labeled human ER_pT594 peptide/human 14-3-3 zeta expressed in Escherichia coli BL21 (DE3)STAR competent cells protein-protein interaction assessed as increase in FP signal of 14-3-3/phosphopeptide complex incubated for 1 hr by Fluorescence polarization assay. The gist of the method: as §1

Data set [8] is described as follows: Apparent permeability across apical to basolateral side in human Caco-2 cells at 10 uM incubated for 2 hrs. The note with it: caco-2, 2 h. The data set is classed as ADME, cell-based.
For data set [9], the species on record is Homo sapiens. As to the kind of experiment: Selectivity index, ratio of EC20 for stabilization of fluorescently-labeled human GR_pT524 peptide/human 14-3-3 zeta expressed in Escherichia coli BL21 (DE3)STAR competent cells protein-protein interaction to EC20 for stabilization of fluorescently-labeled human ER_pT594 peptide/human 14-3-3 zeta expressed in Escherichia coli BL21 (DE3)STAR competent cells protein-protein interaction.

The species entered for data set [10] is Homo sapiens. As to the kind of experiment: Stabilization of human GR_pT524 peptide/6His-tagged human 14-3-3 zeta protein-protein interaction at 1 mM by surface plasmon resonance analysis. In general terms: SPR reads the build-up and loss of mass on a sensor chip optically.

Active and inactive are the calls of the source. The rule behind the calls is not given here.

`O=C(C1=C(O)C(=O)N(c2ccc(O)c(C(=O)O)c2)C1c1ccc([N+](=O)[O-])cc1)c1ccc(Cl)cc1` (racemic): the EC20 (usually the concentration needed for an effect of 20%) in the data set filed under Homo sapiens [1] was determined as 42 µM. Also, in [2], the result was inactive.
As for `O=C(C1=C(O)C(=O)N(c2ccc(O)c(C(=O)O)c2)[C@H]1c1ccc([N+](=O)[O-])cc1)c1ccccc1`, in the data set filed under Homo sapiens [3], the fold change (FC) amounted to 1.2. Moreover, the 20% effect concentration (EC20) in the data set listed under Homo sapiens [1] was 162 µM. In the data set filed under Homo sapiens [4], the outcome was inactive.
Consider `O=C(C1=C(O)C(=O)N(c2ccc(O)c(C(=O)O)c2)C1c1ccccc1)c1ccccc1` (stereo not drawn), for which the result in the data set filed under Homo sapiens [5] and in the data set listed under Homo sapiens [4] was inactive.
Take `O=C(C1=C(O)C(=O)N(c2ccc(O)c(C(=O)O)c2)C1c1ccc([N+](=O)[O-])cc1)c1cccc(OC(F)F)c1` (stereo not drawn): the result in the data set filed under Homo sapiens [5] and in the data set listed under Homo sapiens [4] was inactive.
Consider `Nc1ccc(C2C(C(=O)c3ccccc3)=C(O)C(=O)N2c2ccc(O)c(C(=O)O)c2)cc1` (stereo not drawn), for which the result in the data set filed under Homo sapiens [5] and in the data set listed under Homo sapiens [4] was inactive.
On to `O=C(C1=C(O)C(=O)N(c2ccc(O)cc2)C1c1ccc([N+](=O)[O-])cc1)c1ccccc1` (stereo not drawn), for which the fold change (FC) in the data set listed under Homo sapiens [6] came to 1.6. For the same molecule, in the data set listed under Homo sapiens [7], the EC20 amounted to 87 µM. The outcome in the data set listed under Homo sapiens [5] was inactive. For the same molecule, the Papp in [8] is reported as 0.13 10^-6 cm/s.
`O=C(O)c1cc(N2C(=O)C(O)=C(c3ccccc3)C2c2ccc([N+](=O)[O-])cc2)ccc1O` (single isomer, unassigned; (-)): the fold change (FC) in the data set listed under Homo sapiens [3] came out at 1.5. The EC20 in the data set filed under Homo sapiens [1] amounted to 40 µM. For the same molecule, in the data set filed under Homo sapiens [4], the outcome was inactive.
In the case of `O=C(C1=C(O)C(=O)N(c2ccc(O)c(C(=O)O)c2)C1c1ccc([N+](=O)[O-])cc1)c1ccccc1` (stereo not drawn), the fold change (FC) in the data set filed under Homo sapiens [3] came to 1.4; in the data set filed under Homo sapiens [6], 1.9. The EC20 came to 63 µM in the data set filed under Homo sapiens [1] and 28 µM in the data set filed under Homo sapiens [7]. Also, the Ratio in the data set filed under Homo sapiens [9] worked out at 2. For the same molecule, the Papp in data set [8] was 0.047 10^-6 cm/s.
`O=C(O)c1cc(N2C(=O)C(O)=C(C(=O)c3ccccc3Cl)C2c2ccc([N+](=O)[O-])cc2)ccc1O` (stereo not drawn): the fold change (FC) turned out to be 1.2 in the data set filed under Homo sapiens [3] and 1.4 in the data set filed under Homo sapiens [6]. The figures for the EC20 in the data set listed under Homo sapiens [1] and in the data set listed under Homo sapiens [7] were 96 µM and 73 µM, respectively.
As for `O=C(C1=C(O)C(=O)N(c2ccc(O)c(C(=O)O)c2)C1c1ccc2c(c1)COC2=O)c1ccccc1` (stereo not drawn), the fold change (FC) in the data set filed under Homo sapiens [3] amounted to 1.2; in the data set listed under Homo sapiens [6] it was 1.6. In addition, the values for the EC20 in the data set filed under Homo sapiens [1] and in the data set listed under Homo sapiens [7] were 150 µM and 63 µM, respectively.
On to `O=C(O)c1cc(N2C(=O)C(O)=C(Cc3ccccc3)C2c2ccc([N+](=O)[O-])cc2)ccc1O` (stereo not drawn), for which the fold change (FC) in the data set listed under Homo sapiens [3] amounted to 1.3; in the data set listed under Homo sapiens [6], 1.2. The EC20 in the data set filed under Homo sapiens [1] is 82 µM; in the data set listed under Homo sapiens [7], 175 µM.
In the case of `O=C(O)c1cc(N2C(=O)C(O)=C(c3ccccc3)C2c2ccc([N+](=O)[O-])cc2)ccc1O` (single isomer, unassigned; (+)), the outcome in the data set filed under Homo sapiens [4] was inactive.
For `O=C(C1=C(O)C(=O)N(c2ccc(O)c(C(=O)O)c2)[C@@H]1c1ccc([N+](=O)[O-])cc1)c1ccccc1`, the fold change (FC) in the data set filed under Homo sapiens [3] amounted to 1.6; in the data set listed under Homo sapiens [6], 2.3. The results for the EC20 in the data set listed under Homo sapiens [1] and in the data set filed under Homo sapiens [7] were 32 µM and 15 µM, respectively.
For the molecule `O=C(C1=C(O)C(=O)N(c2ccccc2O)C1c1ccc([N+](=O)[O-])cc1)c1ccccc1` (stereo not drawn), the fold change (FC) in the data set listed under Homo sapiens [6] stood at 1.4. Further, in the data set listed under Homo sapiens [7], the EC20 amounted to 75 µM. Besides, in the data set filed under Homo sapiens [5], the outcome was inactive. In [8], the Papp is reported as 0.25 10^-6 cm/s.
Take `O=C(C1=C(O)C(=O)N(c2ccc(O)c(C(=O)O)c2)[C@H]1c1ccc([N+](=O)[O-])cc1)c1ccc(Cl)cc1`: the EC20 in the data set listed under Homo sapiens [1] amounted to 126 µM. Besides, the outcome in the data set filed under Homo sapiens [4] was inactive.
Regarding `O=C(O)c1cc(N2C(=O)C(O)=C(c3ccccc3)C2c2ccc([N+](=O)[O-])cc2)ccc1O` (racemic), the fold change (FC) in the data set listed under Homo sapiens [3] came to 1.4. The EC20 in the data set filed under Homo sapiens [1] turned out to be 45 µM. In the data set filed under Homo sapiens [4], the result was inactive.
Turning to `O=C(C1=C(O)C(=O)N(c2ccc(O)c(C(=O)O)c2)[C@@H]1c1ccc([N+](=O)[O-])cc1)c1ccc(Cl)cc1`, in the data set filed under Homo sapiens [1], the EC20 turned out to be 30 µM.
Consider `C=CC(C)(C)OC[C@H]1O[C@H](O[C@@H]2C3=C([C@H](C)COC(C)=O)C[C@H](O)[C@]3(C)/C=C3/[C@@H](COC)CC[C@H]3[C@@H](C)[C@H]2O)[C@H](O)[C@@H](O)[C@@H]1O`, for which the result in the data set listed under Homo sapiens [1] and in the data set listed under Homo sapiens [10] was inactive.

(Values after ChEMBL document CHEMBL5236623, “Designing Selective Drug-like Molecular Glues for the Glucocorticoid Receptor/14-3-3 Protein-Protein Interaction” (J Med Chem, 2022).)
